In the library only some 3.5% were active in any assay of this set; here they are far more common.
RGS4 block = human RGS4 inhibition; 310,000 tested, 0.45% active; B-score at 10 µM; HEK293 M3R/RGS4 inducible, Fluo-4 calcium flux; hits give high values; triggered by carbachol at its EC20; AID 463165;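 active means B-score, a plate-corrected calcium signal, over three deviations above library mean, with baseline fluorescence within five deviations of library mean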;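 further: RGS4 expression induced by doxycycline in cells with stable M3 receptor; B-score is computed from the integrated fluorescence ratio over baseline after carbachol; higher B-score means a larger calcium signal and so more RGS4 inhibition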
Target sequence (P49798 whole entry, looked up): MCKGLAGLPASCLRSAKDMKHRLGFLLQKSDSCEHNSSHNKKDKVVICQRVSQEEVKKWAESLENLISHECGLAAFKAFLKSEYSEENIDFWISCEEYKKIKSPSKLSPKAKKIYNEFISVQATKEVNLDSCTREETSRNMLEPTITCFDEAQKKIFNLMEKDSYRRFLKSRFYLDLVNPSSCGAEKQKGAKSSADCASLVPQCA
RGS4 pot = RGS4 potentiation or activation. B-score at 10 µM. HEK293 M3R/inducible RGS4, carbachol calcium flux Fluo4; hits give low values. 310,000 tested, 0.92% active. AID 463111;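 active means B-score of the integrated calcium signal more than 4 SD below the library mean, with starting fluorescence not abnormally high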;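 further: negative B-score means reduced calcium response which marks RGS4 activation or potentiation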
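Test system: HEK293 cells with stable M3R and inducible RGS4; also added: carbachol at ECmax as muscarinic agonist stimulus; schedule: dye loading 30 min 37 °C, buffer rest 30 min RT; technique: kinetic calcium fluorescence imaging with Fluo4-AM dye, 2 µM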
MrgX1 antag = human MrgX1 receptor antagonism, primary screen | MRGX1-HEK293 calcium flux, Fluo-4, BAM8-22 antagonism; hits give low values | B-score at 10 µM | 310,000 tested, 1.3% active | AID 588676;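 active means calcium-response B-score plate-corrected more than 3 library SD below zero, starting fluorescence within 5 deviations, no agonist response on first addition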;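 further: peak minus trough fluorescence over baseline after final BAM8-22 challenge near maximal dose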
Target sequence (Q96LB2 whole entry, looked up): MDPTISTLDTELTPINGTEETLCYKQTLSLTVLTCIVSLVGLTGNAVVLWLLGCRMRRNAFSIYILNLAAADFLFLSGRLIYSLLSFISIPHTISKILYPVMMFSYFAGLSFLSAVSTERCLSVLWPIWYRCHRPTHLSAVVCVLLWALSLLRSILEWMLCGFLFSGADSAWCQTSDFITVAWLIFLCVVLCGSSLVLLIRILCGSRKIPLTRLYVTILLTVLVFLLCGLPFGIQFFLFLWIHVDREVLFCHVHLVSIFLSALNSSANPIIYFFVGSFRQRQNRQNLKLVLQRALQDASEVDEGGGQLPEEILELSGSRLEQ
MrgX1 PAM = allosterically activates human MrgX1 receptor signaling; Q96LB2; MrgX1-HEK293, Fluo-4 calcium flux, FDSS; hits give high values; B-score at 10 µM; 310,000 tested, 0.63% active; AID 588675;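 active means plate-corrected calcium response at least 3 library SD above typical, normal starting fluorescence, not activating the receptor alone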;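 further: compound read alongside a low EC10 to EC30 dose of BAM8-22 agonist; peak minus trough fluorescence over baseline measured at the second addition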
MrgX1 agonist = human MrgX1 receptor agonism, primary screen. MrgX1-HEK293 cells, Fluo-4 calcium fluorescence, agonist mode; hits give high values. B-score at 10 µM. 310,000 tested, 0.44% active. AID 588627;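 active means calcium response B-score plate-corrected fluorescence ratio at least 3 library SD, with starting fluorescence B-score inside 5 SD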
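Assay system: MrgX1-expressing HEK293 cells / Amount: fifteen thousand cells per well / Doses: test compound in the initial addition of three / Timing: cells plated overnight, dye loaded 0.5 h 37 °C, 0.5 h room temperature / Technique: kinetic calcium dye fluorescence, Fluo-4 NW / Control set: positive and negative controls per plate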
RGS4 act valid = confirmation of RGS4 activators; AID 602282; HEK293 M3R/RGS4 inducible, carbachol calcium flux Fluo4; 1,100 tested, 89% active; inhibition, % at 10 µM; shares compounds with RGS4 pot;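 active means inhibition above 3 SD of the buffer control wells, cut at about 41% in these data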;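 further: signal is the integrated peak-minus-minimum Fluo4 fluorescence over baseline ratio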
RGS4 act ctr = activity in cells without induced RGS4 expression; shares compounds with RGS4 pot; HEK293 M3R non-induced RGS4, Fluo4 calcium flux; after carbachol challenge at its EC90; inhibition, % at 10 µM; 1,100 tested, 82% active; AID 602283;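 active means inhibition exceeding 3 SD of buffer-only control wells, cut at about 26% in these data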;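 further: percent drop in integrated peak-minus-baseline over baseline Fluo4 ratio after carbachol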
The depositor's hits bear a star; i = inactive; · = no result shown.

SMILES | RGS4 block | RGS4 pot | MrgX1 antag | MrgX1 PAM | MrgX1 agonist | RGS4 act valid | RGS4 act ctr
COc1ccccc1NS(=O)(=O)c1cc(C(=O)NCc2ccncc2)ccc1C | i | i | i | i | i | · | ·
CC(C)(C)OC(=O)NC1CC2CCCC(C1)N2Cc1ccccc1 (stereo not given) | i | -9.7* | · | · | · | 92* | 89*
CCOc1ccc(CCNC(=O)COC(=O)CCc2cc(OC)c(OC)c(OC)c2)cc1OCC | i | i | i | i | i | · | ·
COC(=O)C(O)(CC(=O)Nc1ccc(Cl)cc1Cl)C(F)(F)F (stereo not given) | i | -9.2* | i | i | i | 0 | 0
CCOc1ccc(-n2c(=O)c3sccc3n(Cc3cccc([N+](=O)[O-])c3)c2=O)cc1 | i | i | i | i | i | · | ·
COc1ccc(N(Cc2cc3ccc(C)cc3[nH]c2=O)C(=O)C2CCCO2)cc1 (stereo not given) | i | i | i | i | i | · | ·
COC(=O)CSc1nc(SCc2ccccc2Cl)nc2c1CCCC2 | i | -8* | i | i | i | 48* | 84*
COc1cccc(/C=N/NC(=O)C(=O)N2CCCC2)c1O | i | i | i | i | i | · | ·
COc1ccc(Cl)cc1NC(=O)c1noc(C)c1[N+](=O)[O-] | i | i | i | i | i | · | ·
O=c1cc(-c2ccc(Cl)cc2)oc(=O)[nH]1 | i | i | i | i | i | · | ·
CC(C)CCN1C(=O)c2ccc(C(=O)NCc3ccccn3)cc2C1=O | i | i | i | i | i | · | ·
Cc1cc2nc(C(C)(C)C)cc(N)n2n1 | i | i | i | i | i | · | ·
Cn1nc(C(=O)OCC(=O)NC2CCS(=O)(=O)C2)c2ccccc2c1=O (stereo not given) | i | i | i | i | i | · | ·
Cc1ccc(-c2c(C(=O)N/N=C/c3ccsc3)nnn2-c2nonc2N)cc1 | i | i | i | i | i | · | ·
Cc1nn(-c2ccccc2)c(C)c1NC(=O)COC(=O)c1ccc(O)cc1O | i | -10* | i | i | i | 52* | 0
CCN1CCN(C(=O)c2ccc3nc(-c4ccccc4)c(-c4ccccc4)nc3c2)CC1 | i | -9.4* | i | i | i | 73* | 84*
CCOC(=O)C1(CCCc2ccccc2)CCN(Cc2nccn2CC)CC1 | i | -11* | i | i | i | 92* | 84*
CN(C)CC/C=C1/c2ccccc2Sc2ccc(Cl)cc21 | i | -9.5* | i | i | i | 94* | 96*
CCCC(=O)NC1=C(C#N)C2(CCCC2)Cc2ccccc21 | i | i | i | i | i | · | ·
CC1(C)CC[C@@]23CC[C@]4(C)[C@@](OC2=O)(C3C1)[C@H]1O[C@H]1C1[C@@]2(C)CC[C@H](O)C(C)(C)C2CC[C@]14C (stereo not given in full) | i | i | i | i | i | · | ·
OC(C#CCCN1CCCCC1)(c1ccccc1)c1ccccc1 | i | i | i | i | i | · | ·
CCOc1cccc(CNc2ccc(O)cc2)c1OCc1ccc(Cl)cc1Cl | i | i | i | i | i | · | ·
Cc1cccc(N2CCN(C(=O)c3ccc(Cl)c(NC4=NC5CS(=O)(=O)CC5S4)c3)CC2C)c1 (stereo not given) | i | -8.5* | i | i | i | 0 | 0
Cc1ccccc1Sc1c(C#N)c(-c2ccccc2)nn1C | i | -8.3* | i | i | i | 88* | 58*
CCOC(=O)c1ccc(NC(=O)N2CCc3ccccc3C2)cc1 | i | -8.9* | i | i | i | 84* | 44*
SMILES | RGS4 block | RGS4 pot | MrgX1 antag | MrgX1 PAM | MrgX1 agonist | RGS4 act valid | RGS4 act ctr
CN(C)S(=O)(=O)n1cc(/C=C(\NC(=O)c2ccccc2F)C(=O)NCCCN2CCOCC2)c2ccccc21 | i | i | i | i | i | · | ·
CC12CNCC(C)(CN(C(c3ccccc3)c3ccccc3)C1)C2 | i | -7.7* | i | i | i | 66* | 27*
COc1ccccc1C(=O)Nc1nnc(S(=O)(=O)N(C)Cc2ccccc2)s1 | i | -8.9* | i | i | i | 89* | 52*
COc1cccc(CC(NC(C)=O)C(=O)NC2CCN(S(=O)(=O)c3ccc(NC(C)=O)cc3)CC2)c1OC (stereo not given) | i | i | i | i | i | · | ·
C=CCNc1nc(N2CCCCC2)c(C#N)c2c1CN(Cc1ccccc1)CC2 | i | -8.9* | i | i | i | 94* | 81*
COc1cc(C(=O)Oc2cccc(Nc3ncnc4ccccc34)c2)cc(OC)c1OC | i | -12* | i | i | i | 92* | 80*
O=c1[nH]c(COc2ccc(Cl)cc2Br)nc2ccccc12 | i | i | i | i | i | · | ·
Cc1cccc(NC(=O)C2CCN(S(=O)(=O)c3c(C)c(C)cc(C)c3C)CC2)n1 | i | -11* | i | i | i | 90* | 64*
CCc1ccc([C@@H]2C[C@H]3CN(Cc4ccccc4OC)C(=O)[C@]34CCCN24)cc1 | i | -9.5* | i | i | i | 79* | 30*
CCCc1ccc(-c2cc(C(=O)N3CCN(c4ccccn4)CC3)c3ccccc3n2)cc1 | i | -12* | i | i | i | 52* | 0
C=CCOc1ccc(/C=N/NC(=O)CN2CCOCC2)cc1OCC | i | i | i | i | i | · | ·
O=C(c1ccco1)N1CCN(C(=O)c2cc(-c3ccncc3)nc3ccc(Br)cc23)CC1 | i | i | i | i | i | · | ·
O=C(CSc1c2c(nc3cc(Cl)ccc13)CCCC2)NCCCN1CCOCC1 | i | i | i | i | i | · | ·
CN(C)C(C)(C)/C=C/C(O)(c1ccccc1)c1ccccc1 | i | -8.7* | i | i | i | 88* | 64*
O=S(=O)(c1ccccc1)N1CCN(c2ncnc3scc(-c4ccccc4)c23)CC1 | i | i | i | i | i | · | ·
COc1cc(C)ccc1NC(=O)Cc1csc(NC(=O)Nc2ccccc2OC)n1 | i | -10* | i | i | i | 94* | 91*
O=C(c1ccc2nc(-c3ccco3)c(-c3ccco3)nc2c1)N1CCN(c2ccccc2)CC1 | i | -13* | i | i | i | 92* | 46*
Cc1ccc(NS(=O)(=O)c2cc(Br)cnc2N)cc1C | i | -8* | i | i | i | 94* | 94*
COc1cccc(CN(C)C(=O)c2cc(-c3ccc(OC)c(OC)c3)nc3ccccc23)c1 | i | -9.8* | i | i | i | 66* | 28*
O=C1NN(c2ccccc2)C(=O)/C1=C/c1coc2ccccc2c1=O | i | i | i | i | i | · | ·
